Laboratory results reported in ChEMBL document CHEMBL1132347, “Cytotoxicity of 2,2':6',2' '-terpyridineplatinum(II) complexes against human ovarian carcinoma” (J Med Chem, 1999).
Values joined by “and” are separate entries in the source; they are usually repeats but may differ in a detail not shown here. Identical values can stand only once.

How the values were obtained:
Assay type in all cases: functional, cell-based
A2780 [1] = experiment: In vitro inhibition of human ovarian cell line A2780
Outline: (§1)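 Single viable cells seeded at 4000-5000/well in DMEM with 10% fetal calf serum and left to attach overnight. Compounds dissolved in water and added at once, 10 concentrations per drug, 4 wells per concentration, 96 h exposure. Cell number in treated versus control wells read by sulforhodamine B staining; IC50 is the concentration cutting absorbance by 50% relative to controls.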

CH1 [2] = experiment: In vitro inhibition of human ovarian cell line (CH1); outline: as §1
CH1 [3] = experiment: In vitro inhibition of human ovarian cell line, resistant to doxorubicin (CH1doxR).; outline: as §1
CH1 [4] = experiment: In vitro inhibition of human ovarian cell line, resistant to cisplatin (CH1cisR).; outline: as §1
A2780 [5] = experiment: In vitro inhibition of human ovarian cell line, resistant to cisplatin (A2780cisR).; outline: as §1
SK-OV-3 = experiment: In vitro inhibition of human ovarian cell line SKOV-3.; outline: as §1
CH1 [6] = experiment: Resistance factor, (IC50 of CH1 cisR / IC50 of CH1); details: Homo sapiens; CH1cisR
CH1 [7] = experiment: Resistance factor, (IC50 of CH1 doxR / IC50 of CH1); details: Homo sapiens
A2780 [8] = experiment: Resistance factor, (IC50 of A2780 cisR cisR / IC50 of A2780); details: Homo sapiens

Row | Substance | IC50 (A2780 [1]) | IC50 (CH1 [2]) | IC50 (CH1 [3]) | IC50 (CH1 [4]) | IC50 (A2780 [5]) | IC50 (SK-OV-3) | Resistance factor (CH1 [6]) | Resistance factor (CH1 [7]) | Resistance factor (A2780 [8])
1 | (2,2':6',2''-terpyridine)platinum (II) complex [listing 1 of 10 here] | 40 µM | 14 µM | 5 µM | 12.5 µM | 92 µM | 17 µM |  |  | 
2 | 4'-chloro-2,2':6,2''-Terpyridineplatinum (II) complex [listing 1 of 4 here] | > 25 µM | 2.05 µM | 0.71 µM | 2.15 µM | 11 µM | 3.5 µM |  |  | 
3 | (2,2':6',2''-terpyridine)platinum (II) complex [listing 2 of 10 here] |  | > 100 µM | 17.5 µM | > 100 µM |  |  |  |  | 
4 | 4'-chloro-2,2':6,2''-Terpyridineplatinum (II) complex [listing 2 of 4 here] |  |  |  |  |  |  | 1 (2×) and 1.3 | 0.3 | 1.4 and 0.6
5 | (2,2':6',2''-terpyridine)platinum (II) complex [listing 3 of 10 here] | 27 µM | 7.2 µM | 1.5 µM | 8.9 µM | 25 µM | 13.5 µM |  |  | 
6 | CARBOPLATIN [listing 1 of 2 here] | 35 µM | 6.2 µM | 6 µM | 14 µM | > 100 µM | > 100 µM |  |  | 
7 | CARBOPLATIN [listing 2 of 2 here] |  |  |  |  |  |  | 2.3 | 1 | 
8 | 4'-chloro-2,2':6,2''-Terpyridineplatinum (II) complex [listing 3 of 4 here] | 2.4 µM | 1.4 µM | 0.46 µM | 1.8 µM | 1.4 µM | 5.1 µM |  |  | 
9 | (2,2':6',2''-terpyridine)platinum (II) complex [listing 4 of 10 here] |  | 17.5 µM | 5.7 µM | 18 µM | > 100 µM | 24 µM |  |  | 
10 | CISPLATIN [listing 1 of 2 here] |  |  |  |  |  |  | 3 | 1.2 | 16.6
11 | (2,2':6',2''-terpyridine)platinum (II) complex [listing 5 of 10 here] | 11.5 µM | 5.2 µM | 3.75 µM | 4.5 µM | 23.5 µM | 15 µM |  |  | 
12 | (2,2':6',2''-terpyridine)platinum (II) complex [listing 6 of 10 here] |  |  |  |  |  |  | 0.9 (3×) and 1 (2×) and 1.2 (3×) |  | 1.3 [middle of 6 runs]
13 | 4'-chloro-2,2':6,2''-Terpyridineplatinum (II) complex [listing 4 of 4 here] | 4.75 µM | 2.15 µM |  |  | 6.6 µM | 1.8 µM |  |  | 
14 | (2,2':6',2''-terpyridine)platinum (II) complex [listing 7 of 10 here] | 5.8 µM | 2.1 µM | 0.85 µM | 2.1 µM | 6.7 µM | 9.2 µM |  |  | 
15 | (2,2':6',2''-terpyridine)platinum (II) complex [listing 8 of 10 here] | 39 µM | 5 µM | 1.05 µM | 5.8 µM | 29.5 µM |  |  |  | 
16 | CISPLATIN [listing 2 of 2 here] | 0.53 µM | 0.4 µM | 0.5 µM | 1.2 µM | 8.8 µM | 2.25 µM |  |  | 
17 | (2,2':6',2''-terpyridine)platinum (II) complex [listing 9 of 10 here] | 16 µM | 6.1 µM | 3.95 µM | 7.5 µM | 21.5 µM | 13 µM |  |  | 
18 | (2,2':6',2''-terpyridine)platinum (II) complex [listing 10 of 10 here] | 21.5 µM | 15.5 µM | 5.4 µM | 14 µM |  | > 100 µM |  |  | 
